Converted amounts (≈) assume the structure as drawn. The source made the active and inactive calls. The rule behind the calls is not given here. Where a SMILES comes first, the peptide text is derived from it.
Legend:
[1] = system: Spodoptera exigua; assay: Insecticidal activity against beet armyworm eggs assessed as inhibition of insect growth at 28 degC after 6 days by lepidopteran diet assay; type: functional; details: 144 h
Method in brief: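 Beet armyworm eggs (8-10 per well) on artificial diet in 96-well plates. Test samples were applied in acetone-water (50:50), dried onto the diet surface, and tested at 0.98-500 ppm (of diet weight) in 2-fold steps. Plates were incubated 6 days at 28 °C. Value is the minimum concentration inhibiting growth relative to untreated control.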

[2] = system: Spodoptera exigua; assay: Insecticidal activity against beet armyworm assessed as circling dosed by ingestion from leaf after 18 hrs by lepidopteran limited ingestion exposure assay; type: functional, organism-based
[3] = system: Trichoplusia ni; assay: Insecticidal activity against cabbage looper assessed as body tremors dosed by ingestion from leaf after 18 hrs by lepidopteran limited ingestion exposure assay; type: functional, organism-based
[4] = system: Trichoplusia ni; assay: Insecticidal activity against cabbage looper assessed as mortality dosed by ingestion from leaf after 24 hrs by lepidopteran limited ingestion exposure assay; type: functional
Method in brief: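 Cabbage leaf disks (0.25 cm²) were each treated with 1 µL of a 5 mg/mL acetone solution and dried. Each disk was offered to one of six cabbage looper larvae for 24 h, held individually under ambient lab conditions. Solvent and untreated disk controls were included. Afterwards, mortality, intoxication symptoms and disk consumption were noted, and larvae were given artificial diet.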

[5] = system: Spodoptera exigua; assay: Insecticidal activity against fourth instar beet armyworm assessed as body tremors and partial paralysis after 1 hrs by BAW injection assay; type: functional, organism-based
[6] = system: Trichoplusia ni; assay: Insecticidal activity against 3/4th instar cabbage looper assessed as intoxication topically dosed at 5 ug/larva after 24 hrs by lepidopteran topical assay
[7] = system: Spodoptera exigua; assay: Insecticidal activity against 3/4th instar beet armyworm assessed as intoxication and mortality topically dosed at 5 ug/larva after 24 hrs by lepidopteran topical assay
[8] = system: Spodoptera exigua; assay: Insecticidal activity against 3/4th instar beet armyworm assessed as intoxication and mortality topically dosed at 2.5 ug/larva after 24 hrs by lepidopteran topical assay; type: functional, organism-based
[9] = system: Trichoplusia ni; assay: Insecticidal activity against 3/4th instar cabbage looper assessed as intoxication topically dosed at 2.5 ug/larva after 24 hrs by lepidopteran topical assay; type: functional
[10] = system: Spodoptera exigua; assay: Insecticidal activity against fourth instar beet armyworm assessed as body tremors and partial paralysis after 3 to 6 hrs by BAW injection assay; type: functional
[11] = system: Spodoptera exigua; assay: Insecticidal activity against fourth instar beet armyworm assessed as body tremors and partial paralysis after 24 hrs by BAW injection assay; type: functional, organism-based
Method in brief: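 Six fourth-instar beet armyworm were each injected with 0.5 µL of a 20 mg/mL acetone solution (10 µg/insect). Solvent-only and untreated controls were included. Larvae were held singly with artificial diet under ambient conditions. Intoxication symptoms were scored at 1, 24 and 48 h, and mortality at 48 h.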

`CC(C)C[C@@H]1NC(=O)[C@H](Cc2ccccc2)N(C)C(=O)[C@H](C)NC(=O)c2ccccc2NC(=O)[C@H](Cc2ccc(O)cc2)N(C)C1=O` [CYCLOASPEPTIDE A] (HELM PEPTIDE1{[O=C(c1ccccc1N[*:1])[*:2]].A.[meF].L.[meY]}$PEPTIDE1,PEPTIDE1,1:R1-5:R2$$$V2.0) was tested, and the MIC [1] was over 500 mg/L, the Activity [2] was “Active” and the Activity [3] was “Active”. The Activity [4] was “inactive”, the Activity [5] was “inactive” and the Activity [6] was “inactive”. The Activity [7] was “inactive”.
For `CC(C)C[C@@H]1NC(=O)[C@H](Cc2ccccc2)N(C)C(=O)[C@H](C)NC(=O)c2ccccc2NC(=O)[C@H](Cc2ccccc2)N(C)C1=O` [CYCLOASPEPTIDE E] (HELM PEPTIDE1{[O=C(c1ccccc1N[*:1])[*:2]].A.[meF].L.[meF]}$PEPTIDE1,PEPTIDE1,1:R1-5:R2$$$V2.0), the MIC [1] was 10 mg/L (≈ 16 µM), the Activity [8] was “inactive” and the Activity [9] was 50%. For the same compound, the Activity [2] was “Active”, the Activity [3] was “Active” and the Activity [4] was 15%. For the same compound, the Activity [10] was 85% and the Activity [11] was “inactive”.
Compound `CC[C@H]1CCC[C@H](O[C@H]2CC[C@H](N(C)C)[C@@H](C)O2)[C@@H](C)C(=O)C2=C[C@@H]3[C@@H](C=C[C@@H]4C[C@@H](O[C@@H]5O[C@@H](C)[C@H](OC)[C@@H](OC)[C@H]5OC)C[C@@H]34)[C@@H]2CC(=O)O1` [SPINOSYN A] has an MIC [1] of 0.02 mg/L (≈ 0.0273 µM).
